Results on 4 compounds are retold here after PubChem BioAssay AID624042 (Vanderbilt High Throughput Screening Facility, 2012).

Chain of G protein-activated inward rectifier potassium channel 2 (Homo sapiens) + G protein-activated inward rectifier potassium channel 1 (Homo sapiens) (P48051 whole entry, looked up): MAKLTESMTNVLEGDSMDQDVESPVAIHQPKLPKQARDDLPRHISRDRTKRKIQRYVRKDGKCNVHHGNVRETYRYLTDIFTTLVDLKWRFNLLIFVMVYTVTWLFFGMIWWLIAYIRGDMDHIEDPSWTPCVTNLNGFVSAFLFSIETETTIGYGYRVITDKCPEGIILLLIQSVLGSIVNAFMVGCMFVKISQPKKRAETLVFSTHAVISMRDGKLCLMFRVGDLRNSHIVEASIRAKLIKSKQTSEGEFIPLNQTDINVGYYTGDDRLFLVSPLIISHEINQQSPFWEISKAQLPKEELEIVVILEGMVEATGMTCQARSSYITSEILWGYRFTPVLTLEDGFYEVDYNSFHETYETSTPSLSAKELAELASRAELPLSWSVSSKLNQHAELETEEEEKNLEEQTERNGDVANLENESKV
Chain of G protein-activated inward rectifier potassium channel 2 (Homo sapiens) + G protein-activated inward rectifier potassium channel 1 (Homo sapiens) (P48549 whole entry, looked up): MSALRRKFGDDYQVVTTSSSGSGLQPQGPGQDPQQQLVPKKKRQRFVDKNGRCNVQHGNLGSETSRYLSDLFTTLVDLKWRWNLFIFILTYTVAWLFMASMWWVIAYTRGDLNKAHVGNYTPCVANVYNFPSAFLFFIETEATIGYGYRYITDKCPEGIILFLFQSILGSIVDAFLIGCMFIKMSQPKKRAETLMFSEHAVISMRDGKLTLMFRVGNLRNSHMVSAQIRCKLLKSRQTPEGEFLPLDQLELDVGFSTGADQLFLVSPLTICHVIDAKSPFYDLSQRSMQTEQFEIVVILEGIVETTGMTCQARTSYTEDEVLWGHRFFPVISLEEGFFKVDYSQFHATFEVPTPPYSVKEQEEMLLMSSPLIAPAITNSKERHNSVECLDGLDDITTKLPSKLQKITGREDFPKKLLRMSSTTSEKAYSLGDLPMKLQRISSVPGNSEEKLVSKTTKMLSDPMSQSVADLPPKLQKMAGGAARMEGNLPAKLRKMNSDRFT

The target in the test is G protein-activated inward rectifier potassium channel 2 (Homo sapiens) + G protein-activated inward rectifier potassium channel 1 (Homo sapiens) (UniProt P48051+P48549). As to the kind of experiment: GIRK1/2 Tl+ flux activators after pertussis toxin – cell-based, HEK-293 hGIRK1/2, pertussis toxin-treated, thallium flux, FluoZin-2, mechanism study for GIRK activator project, dose response (AID 624042). Conditions: HEK-293 hGIRK1/2 PTX-treated. In outline: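 Assay system: HEK-293 cells stably expressing rmGlu8 and human GIRK1/2, PTX-treated | Buffer or medium: 400 ng/mL PTX during overnight pretreatment | Doses: Serial dilution series of test compounds | Incubation: PTX pretreatment overnight at 37 °C, compounds 4 min before thallium | Signal: FluoZin-2 thallium-flux fluorescence, 1 Hz | Benchmarks: Vehicle wells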
As for `Cc1ccc(NC(=O)Cc2ccccc2Cl)cc1S(=O)(=O)N(C)C`, the EC50 is 2180 nM.
Under `CCOc1ccccc1Nc1nnc(Cc2ccccc2Cl)c(=O)[nH]1` stands 1860 nM.
The result for `Cc1cc(NC(=O)Nc2ccccc2)n(-c2ccccc2)n1` reads 3620 nM; that for `Cc1ccc(-c2nnn(CC(=O)NC3CC4CCC3C4)n2)cc1` (centres undefined), 4220 nM.

In general, EC50 refers to the concentration that produces a half-maximal response.
